Assay outcomes as filed in PubChem BioAssay.
CSC inhib = cancer stem cell inhibition; hit rate 1.1% among 300,000; cancer stem cell-like cells viability, luminescence; inhibition, % at 7.5 µM; in the data active = inhibition above about 75%; tested in HMLE shEcad cells
Beta cell apopt = blocks beta cell apoptosis; INS-1E cytokine-induced death, ATP luminescence, 48 h; percent of positive-control rescue, neutral wells zero; protection from apoptosis, % (test concentration not listed); hit rate 0.8% among 300,000;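 active = Every replicate reaches about 75%, or at least half do and their mean reaches it too, limit read from the data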;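 also: higher means more ATP so stronger rescue from cytokine killing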
SUMO Mot1 rescue = inhibitors of SUMOylation pathway: yeast Mot1-301 growth rescue | S. cerevisiae Mot1-301 growth rescue, ATP luminescence, 38.5C; percent above DMSO median, 100 means doubled | growth rescue, % at 18.8 µM | hit rate 1% among 320,000 | AID 2716;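 active = every valid replicate shows activation above 250% relative to neutral control wells; inactive = the rest, any valid replicate at or below 250%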
Efflux pump mplx = antifungal efflux pump inhibition, Nile Red retention; S. cerevisiae Candida pump triplex; inhibition, % at 10 µM; hit rate 0.44% among 330,000;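 active = plate passing quality check with inhibition over a set limit, or well fluorescence over plate mean plus 4 SD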;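 also: Nile Red retained in pooled yeast measured as flow cytometry median fluorescence; higher means more Nile Red kept so more efflux inhibition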
WT yeast gro inh = growth inhibition of WT yeast, mitochondrial fusion screen; hit rate 2.1% among 190,000; inhibition, % at 10 µM; mitochondrial fusion phenotypic screen, WT strain; in the data active = inhibition above about 58%; tested in S. cerevisiae
T cruzi inh = T. cruzi replication inhibition; T. cruzi beta-gal in NIH3T3, luminescence, 90 h; inhibition, % (no concentration beside the values); hit rate 1.4% among 300,000;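 active = mean inhibition across valid replicates above about 55%, limit read from the data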;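 also: signal also drops with host cell toxicity which is not excluded here; higher percent means less beta-gal luminescence so fewer parasites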
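System: Mouse NIH/3T3 fibroblasts infected with β-gal-expressing T. cruzi Tulahuen C4 | Quantity: NIH/3T3 cells, 5,000 per well | Reagent: 5000 reporter trypomastigotes per well | Dosing: Compound pinned at 50 nL/well, DMSO | Schedule: 3 h host attachment, then at least 90 h co-culture | Detection: GalScreen luminescence, 60 min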
Each line names hits and unclear results; the compound was inactive in the other large screens. Only some compounds are listed: those with a hit (about 4.8% of all), similar ones and a draw of the others.

O=C(/C(N=Nc1cccc([N+](=O)[O-])c1)=C(/O)c1ccc(Br)cc1)C(F)(F)F	CSC inhib 99, Beta cell apopt 105 (no result: WT yeast gro inh)
Cc1c(-c2ccccc2)cnc2c(C)cccc12	none (no result: WT yeast gro inh)
CCCCCCOc1ccc(N2C(=O)CC(S/C(N)=N/N=C(\C)c3cccs3)C2=O)cc1 (stereo unspecified)	none
Cc1cc(C)c2cc(C(=O)Nc3ccc(C)c(F)c3)[nH]c2c1	SUMO Mot1 rescue 340 (no result: WT yeast gro inh)
O=C(Nc1ccc2c(c1)nc1n2CCN(Cc2ccccc2)C1)c1cccs1	WT yeast gro inh 63
CN(C)S(=O)(=O)N1CCC(Oc2cccc(C(=O)N3CCCCCCC3)c2)CC1	none (no result: WT yeast gro inh)
CS(=O)(=O)Nc1ccccc1C(=O)NCCSc1ccc(Cl)cc1	none (no result: WT yeast gro inh)
Cc1ccc2nc(SCC(=O)NC3CCS(=O)(=O)C3)[nH]c2c1 (stereo unspecified)	none (no result: WT yeast gro inh, T cruzi inh)
CCN(CC)c1ncc(C#N)c(N)n1	none (no result: WT yeast gro inh)
C=CCOc1ccccc1CNc1cccc(F)c1	none
CS(=O)(=O)c1nc2ccccc2n1Cc1ccccc1	WT yeast gro inh 93.8
N#CC1=C(N)Oc2cc(N)ccc2C1c1cccc(Br)c1 (stereo unspecified)	CSC inhib 82.4 (no result: WT yeast gro inh)
Cc1cc(C)c2nc(C(F)(F)F)nc(N3CC(C)OC(C)C3)c2c1 (stereo unspecified)	WT yeast gro inh 77.0
CCN(CC)CCN(C(=O)c1c(F)cccc1F)c1nc2cc(C)cc(C)c2s1	WT yeast gro inh 59
COc1ccc(-c2cn(Cc3ccc(C(=O)c4ccccc4)cc3)nn2)cc1	Beta cell apopt 106 (no result: WT yeast gro inh)
C/C(Cn1nnc([N+](=O)[O-])n1)=N\NC(=O)c1ccc(Cl)c(Cl)c1	T cruzi inh 66
O=C(CN1CCN(c2ccccc2)CC1)NC(=O)NCc1ccccc1	none (no result: CSC inhib, WT yeast gro inh, T cruzi inh)
CSCCC(NC(=O)COc1ccccc1)C(=O)N1CCN(c2ccccc2Cl)CC1 (stereo unspecified)	none (no result: WT yeast gro inh)
COc1ccc(OC)c(NS(=O)(=O)c2ccc(NC(C)=O)cc2)c1	SUMO Mot1 rescue 273
Cc1cccc(NC(=O)c2cccc(Cn3cc(Br)c([N+](=O)[O-])n3)c2)c1C	T cruzi inh 58
CCCc1sc(N/N=C/c2ccccn2)nc1-c1ccc(F)cc1	CSC inhib 93.4, Beta cell apopt 90.9, WT yeast gro inh 83.0, T cruzi inh 54.8
Cc1ccc(S(=O)(=O)N2CCN(c3ccccc3)CC2)cc1C(N)=O	none
COc1ccc(Cl)cc1S(=O)(=O)N(C)CC(=O)NCc1ccc2c(c1)OCO2	none (no result: WT yeast gro inh)
CCOC(=O)Cc1ccc2sc(-c3ccccc3)nc2c1	WT yeast gro inh 64
Cc1ccc(C(=O)NC2CC(C)(C)NC(C)(C)C2)cc1S(=O)(=O)N1CCCCC1	none (no result: WT yeast gro inh)
C/C(=N\NC(=O)c1cc2ccccc2cc1O)c1cc2ccccc2o1	CSC inhib 93 (no result: WT yeast gro inh)
COc1ccccc1N(C(=O)c1ccncc1)c1nc(-c2ccc([N+](=O)[O-])cc2)cs1	T cruzi inh 62
Cc1ccnc2c1ccc1ccccc12	none (no result: Beta cell apopt, WT yeast gro inh)
Cc1cc(N/N=C/c2ccc(Cl)cc2Cl)nc(NCc2ccccc2)n1	CSC inhib inconclusive, WT yeast gro inh 83 (no result: Beta cell apopt)
COc1cc(CNC(=O)c2cc3ccccc3oc2=O)cc(OC)c1OC	none (no result: WT yeast gro inh)
Cc1ccc2c(c1)nnn2C1CCN(S(=O)(=O)c2ccc(C(=O)N3C(C)CCCC3C)cc2)CC1 (stereo unspecified)	Beta cell apopt 106.1
CCNC(=S)N(CCc1ccc(S(N)(=O)=O)cc1)C1CC(=O)N(c2ccccc2)C1=O (stereo unspecified)	none (no result: Beta cell apopt)
O=C(NCCC1=CCCCC1)c1ccc2c(c1)N(Cc1ccccc1)C(=O)CS2	T cruzi inh 55.7
Cc1cc(NC(=O)CCC(=O)N(Cc2ccco2)C(C(=O)NC2CCCC2)c2ccccc2F)no1 (stereo unspecified)	none (no result: CSC inhib, WT yeast gro inh)
O=c1[nH]c(NNC(=S)NCc2ccccc2)nc2c1C1(CCCCC1)Cc1ccccc1-2	CSC inhib 106
CCCCNc1c(-c2cccc(-c3ccc(OC)cc3)c2)nc2ccc(C)cn12	CSC inhib 114, Beta cell apopt 92 (no result: WT yeast gro inh)
O=[N+]([O-])c1cc(C(F)(F)F)cc([N+](=O)[O-])c1NCCNC(=S)Nc1ccc(Cl)c(Cl)c1	CSC inhib 107.2 (no result: Beta cell apopt, WT yeast gro inh)
COc1c(OC)c(O)c2c(=O)c(O)c(-c3ccccc3)oc2c1OC	none
Cc1ccc(Cn2ncc3c(N4CCN(Cc5ccc(Cl)cc5)CC4)ncnc32)cc1	WT yeast gro inh 63.5 (no result: Beta cell apopt)
Cc1ccccc1CN1CCNC(=O)C1CC(=O)NCCN1CCCCC1=O (stereo unspecified)	none (no result: WT yeast gro inh)
O=C(NCC(=O)N1CCN(S(=O)(=O)c2cccs2)CC1)c1ccc(Cl)cc1	none
Cc1ccc2[nH]c3nc(N/N=C/c4cccc(O)c4)nnc3c2c1	CSC inhib 81 (no result: WT yeast gro inh)
Nc1ccccc1Oc1ncc(C(F)(F)F)cc1Cl	SUMO Mot1 rescue 274.8 (no result: CSC inhib, Beta cell apopt)
COCCn1c(SCC(=O)NC2(C#N)CCCCC2)nc2ccccc2c1=O	none (no result: WT yeast gro inh, T cruzi inh)
Cc1ccc(Oc2ccc(C=O)cn2)cc1	none
COc1ccc(Cn2c(SCc3cc(C)ccc3C)nc3cc(OC)c(OC)cc3c2=N)cc1	CSC inhib 141.7, Beta cell apopt 104.6, T cruzi inh 59.3 (no result: SUMO Mot1 rescue)
CCOc1cc(CNCCc2ccc(S(N)(=O)=O)cc2)ccc1OCc1ccc(Cl)cc1	Beta cell apopt 104.6
COc1ccc(Cl)cc1NC(=O)C(OC)c1ccccc1 (stereo unspecified)	none
COc1ccc(-c2cc(C3CCN(c4ccc(C(C)=O)cc4[N+](=O)[O-])CC3)[nH]n2)cc1	CSC inhib 76, T cruzi inh 63
CCCn1c(SCC(=O)c2c[nH]c3ccccc23)nnc1-c1ccncc1	none
Cc1cccc(NC(=O)CN2CCN(C(=O)c3cccc(-n4cnnn4)c3)CC2)c1C	none (no result: CSC inhib, WT yeast gro inh, T cruzi inh)
CCOc1ccc(CCNC(=O)Cn2nc(C)n3cccc3c2=O)cc1OCC	none (no result: WT yeast gro inh)
COc1ccc(-c2nc(-c3ccccc3)nc(N3CCN(C)CC3)c2C#N)cc1	none (no result: Beta cell apopt)
COc1cc(Cl)c(C)cc1NC(=O)CSc1sc2c(O)cc(=O)[nH]c2c1C#N	none (no result: WT yeast gro inh)
NC(=S)NN=C(Cc1ccccc1)Cc1ccccc1	T cruzi inh 60
COc1ccc(S(=O)(=O)N2CCCC(C(=O)NC3CC3)C2)cc1OC (stereo unspecified)	none (no result: Beta cell apopt, WT yeast gro inh)
O=C(Nc1nc(-c2cccnc2)cs1)c1ccccc1[N+](=O)[O-]	none
CCOC(=O)c1c(NC(=O)CSc2nnc3c(n2)[nH]c2ccccc23)sc2c1CCN(C)C2	T cruzi inh 77 (no result: WT yeast gro inh)
O=C(NNC(=S)Nc1ccc(Cl)c(Cl)c1)c1ccccn1	CSC inhib 109.2, Beta cell apopt 78.3, T cruzi inh 62.2
